Results reported in ChEMBL document CHEMBL1121886, “Synthesis and antineoplastic activity of mitosene analogues of the mitomycins” (J Med Chem, 1981).

Columns and labels:
[1] = (§1) Therapeutic ratio of optimal dose to minimum effective dose(MED); assay type: ADME; conditions: mouse
Method in brief: (§2)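 P388 ascites cells (10⁶) were implanted in CDF₁ female mice. Six mice per dose were dosed on day 1 only; 10 controls received saline, and mitomycin C reference groups had six mice per dose. %T/C = MST treated/control × 100. The optimal dose gave the maximum %T/C. MED is the dose giving %T/C 125. TR = optimal dose/MED.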

[2] = tested on: P388; assay: (Percentage) Maximum effect on life span of mice against P388 murine leukemia when compared with control; assay type: functional, Mus musculus
Method in brief: (§3)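 CDF₁ female mice were implanted with 10⁶ P388 ascites cells and dosed on day 1 only, six mice per dose. There were 10 saline-injected controls, plus a six-mouse mitomycin C group per dose in each experiment. % T/C = median survival treated/control × 100 at optimal dose; MED is the dose giving % T/C 125; TR = optimal dose/MED.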

[3] = tested on: P388; assay: Optimal dose effective against P388 murine leukemia in mice; assay type: functional, Mus musculus; method in brief: as §2
[4] = tested on: P388; assay: (Percentage) Maximum effect on life span of control group of mice for mytomycin C at its optimal dose; assay type: functional, Mus musculus; method in brief: as §3
[5] = tested on: P388; assay: Minimum effective dose (MED) against P388 murine leukemia in mice; assay type: functional; conditions: Mus musculus, read-out: MED; method in brief: as §2
[6] = tested on: L1210; assay: Average change in weight between treated and control groups at 6 mg/kg in mice infected with L1210 leukemia cells; assay type: functional, Mus musculus
Method in brief: (§4)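 L1210 ascites cells (10⁶) were implanted into BDF₁ female mice. Six mice per dose received a single injection on day 1 in distilled water containing Tween 80; the control group had 36 mice. Survivors were counted on days 5 and 30. %T/C = MST (days) treated/control × 100, with 125 as significant. Weight change is the average weight difference between treated and control groups.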

[7] = tested on: L1210; assay: Median survival time against L1210 murine leukemia at 12 mg/kg in mice when compared with control; assay type: functional, Mus musculus
Method in brief: (§5)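 BDF₁ female mice received 10⁶ L1210 ascites cells, then a single injection on day 1 in distilled water containing Tween 80, six mice per dose. The control group had 36 mice. Median survival time is in days; % T/C = MST treated/MST control × 100, with 125 taken as significant. Weight change is the average weight difference between treated and control groups.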

[8] = tested on: L1210; assay: Average change in weight between treated and control groups at 1.5 mg/kg in mice infected with L1210 leukemia cells; assay type: functional, Mus musculus; method in brief: as §4
[9] = tested on: L1210; assay: Median survival time against L1210 murine leukemia at 3 mg/kg in mice when compared with control; assay type: functional, Mus musculus; method in brief: as §5
[10] = tested on: L1210; assay: Median survival time against L1210 murine leukemia at 6 mg/kg in mice when compared with control; assay type: functional, Mus musculus; method in brief: as §5
[11] = tested on: L1210; assay: (§6) Average change in weight between treated and control groups at 3 mg/kg in mice infected with L1210 leukemia cells; assay type: functional, Mus musculus; method in brief: as §5
[12] = (§7) Average change in weight between treated and control groups at 12 mg/kg in mice infected with L1210 leukemia cells; assay type: functional, Mus musculus; method in brief: as §4
[13] = tested on: L1210; assay: Median survival time against L1210 murine leukemia at 1.5 mg/kg in mice when compared with control; assay type: functional, Mus musculus; method in brief: as §5
[14] = tested on: L1210; assay: as §6; assay type: functional, Mus musculus; method in brief: as §4; remark: listed apart in the source
[15] = tested on: L1210; assay: Average change in weight between treated and control groups at 24 mg/kg in mice infected with L1210 leukemia cells; assay type: functional, Mus musculus; method in brief: as §5
[16] = tested on: L1210; assay: as §7; assay type: functional, Mus musculus; method in brief: as §5
[17] = tested on: L1210; assay: Median survival time against L1210 murine leukemia at 24 mg/kg in mice when compared with control; Toxic; assay type: functional, organism-based; parameters: dose 24 mg/kg; conditions: Mus musculus; method in brief: as §4
[18] = tested on: L1210; assay: Median survival time against L1210 murine leukemia at 24 mg/kg in mice when compared with control; assay type: functional, Mus musculus; method in brief: as §5
[19] = as §1; assay type: ADME; conditions: mouse, p388; method in brief: as §3

Structure (SMILES) | selectivity ratio [1] | T/C [2] | Dose [3] | T/C [4] | minimal effective dose [5] | also measured
COC1=C(C)C(=O)c2c(c(COC(N)=O)c3n2CCC3OC(C)=O)C1=O (centres undefined) | 8 | 165% | 6.4 mg/kg | 229% | 0.8 mg/kg | –
COC1=C(C)C(=O)c2c(c(COC(N)=O)c3n2CCC3O)C1=O (centres undefined) | – | 113% | 6.4 mg/kg | 181% | – | –
CO[C@@]12[C@H](COC(N)=O)C3=C(C(=O)C(C)=C(N)C3=O)N1C[C@@H]1N[C@@H]12 [MITOMYCIN] | – | – | – | – | – | Average weight change [6]: -3.6 g; T/C [7]: 110%; Average weight change [8]: -1.2 g; T/C [9]: 122%; T/C [10]: 124%; Average weight change [11]: -2.4 g; Average weight change [12]: -5.5 g; T/C [13]: 108%
COC1=C(C)C(=O)c2c(c(COC(N)=O)c3n2CCC3OC(N)=O)C1=O (centres undefined) | 16 | 163% | 6.4 mg/kg | 238% | 0.4 mg/kg | Average weight change [6]: -1.7 g; Average weight change [14]: -3.2 g; T/C [7]: 122%; Average weight change [8]: -1.4 g; T/C [9]: 118%; T/C [10]: 116%; Average weight change [15]: -5.1 g; Average weight change [16]: -3.4 g; T/C [17]: Toxic; T/C [13]: 114%
COC1=C(C)C(=O)c2c(c(COC(N)=O)c3n2CC/C3=N\O)C1=O | 4 | 150% | 6.4 mg/kg | 181% | 1.6 mg/kg | –
COC1=C(C)C(=O)c2c(c(COC(N)=O)c3n2CCC3OC(=O)CCl)C1=O (centres undefined) | – | 111% | 6.4 mg/kg | 224% | – | –
CC1=C(N2CC2)C(=O)c2c(COC(N)=O)c3n(c2C1=O)CCC3OC(N)=O (centres undefined) | 64 | 144% | 51.2 mg/kg | 183% | 0.8 mg/kg | Average weight change [6]: -1.6 g; T/C [18]: 138%; T/C [7]: 134%; Average weight change [8]: -0.6 g; T/C [9]: 112%; T/C [10]: 114%; Average weight change [15]: -3.2 g; Average weight change [16]: -2.4 g; Average weight change [11]: -1.1 g; T/C [13]: 108%
COC1=C(C)C(=O)c2c(c(COC(N)=O)c3n2CCC3OC(=O)C(C)(C)C)C1=O (centres undefined) | – | 117% | 51.2 mg/kg | 183% | – | –
COC1=C(C)C(=O)c2c(c(COC(N)=O)c3n2CCC3OC(=O)c2cccnc2)C1=O (centres undefined) | 1 | 128% | 6.4 mg/kg | 211% | 6.4 mg/kg | –
CC(=O)OC1CCn2c3c(c(COC(N)=O)c21)C(=O)C(N1CC1)=C(C)C3=O (centres undefined) | – | 122% | 6.4 mg/kg | 224% | – | –
COC1=C(C)C(=O)c2c(c(COC(N)=O)c3n2CCC3)C1=O | – | 128% | 51.2 mg/kg | 183% | 51.2 mg/kg | selectivity ratio [19]: 1
CNC(=O)OC1CCn2c3c(c(COC(N)=O)c21)C(=O)C(OC)=C(C)C3=O (centres undefined) | – | 167% | 6.4 mg/kg | 228% | 1.6 mg/kg | –
COc1c(C)c(O)c2c(c1O)c(COC(N)=O)c1n2C[C@@H]2[C@H]1N2C (some centres undefined) | 16 | 213% | 12.8 mg/kg | 181% | 0.8 mg/kg | –
CNC(=O)OC1CCn2c3c(c(CCl)c21)C(=O)C(OC)=C(C)C3=O (centres undefined) | 1 | 139% | 12.8 mg/kg | 222% | 12.8 mg/kg | –
COC(=O)OC1CCn2c3c(c(COC(N)=O)c21)C(=O)C(OC)=C(C)C3=O (centres undefined) | 2 | 150% | 3.2 mg/kg | 244% | 1.6 mg/kg | –
